Screening data (PubChem BioAssay)
KCNQ1 block: blocks the human KCNQ1 potassium channel; P51787; CHO-K1 KCNQ1, FluxOR thallium flux fluorescence; hits give high values; hit rate 1.3% among 310,000; B-score at 10 µM;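 active = compounds whose thallium flux B-score, printed positive for inhibition, exceeds three library SD while starting fluorescence stays within three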;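 note: channel opened by potassium depolarization with thallium stimulus after 20 min compound exposure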
KCNK9 block: blocks the human KCNK9 two-pore domain potassium channel; HEK293 KCNK9, FluxOR thallium flux fluorescence; hits give low values; AID 488922; hit rate 1.2% among 310,000; Q9NPC2; B-score at 10 µM;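 active = ratio B-score over 3 SD below the library mean, with starting fluorescence within 5 SD of its mean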;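 note: negative B-score means less thallium flux so channel inhibition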
KCNQ1 act: potentiates or activates the human KCNQ1 potassium channel. P51787. CHO-K1 KCNQ1, thallium flux FluxOR fluorescence; hits give high values. B-score at 10 µM. hit rate 0.35% among 310,000. AID 2648;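 active = fluorescence ratio B-score, a plate-corrected score, at least three library SD, with initial intensity B-score within 5 SD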
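Test system: CHO-K1 cells stably expressing KCNQ1 / Medium: assay buffer / Also added: depolarizing K+/Tl+ stimulus, K2SO4 and Tl2SO4 each 12.5 mM in 5x stock / Incubation: 90 min dye loading and 20 min compound exposure, both at room temperature / Signal: thallium influx via FluxOR fluorescence, kinetic imaging / Evaluation: B score of baseline-normalized fluorescence ratio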
hERG protect: shields human hERG channel from block by proarrhythmic agents. Q12809. CHO-hERG, FluxOR thallium flux, dofetilide IC70 present. activation (rescue from dofetilide block), less the hit threshold, % at 10 µM. hit rate 0.51% among 310,000. AID 1511;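 active = activation above the mean of controls blocked by dofetilide plus 5 SD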;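 note: thallium influx through hERG after potassium depolarization seen as dye fluorescence rise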
KCNK3 block: human KCNK3 channel inhibition, primary screen; AID 602410; hit rate 0.84% among 340,000; O14649; CHO-KCNK3 thallium flux, FluxOR fluorescence; hits give low values; B-score at 10 µM;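 active = B-score under library mean minus 4 SD, starting fluorescence ratio at most library mean plus 5 SD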;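 note: more negative B-score means stronger inhibition of thallium flux through KCNK3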
Cl transport mod: modulates chloride dependent transport by human KCC2. KCC2 cells, thallium flux FluoZin-2 fluorescence. B-score of Tl+ flux slope (higher = more flux/activation; lower = inhibition) at 10 µM. hit rate 2.2% among 190,000. Q9H2X9;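 active = thallium flux slope and its plate-corrected score both differing from the plate sample mean at a set confidence after two filtering rounds, in either direction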;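 note: slope of fluorescence scaled to starting intensity during 10 to 20 s after thallium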
KCNQ1 inh valid: human KCNQ1 channel inhibition, validation assay. shares compounds with KCNQ1 block. KCNQ1 cell line, FluxOR thallium flux fluorescence. inhibition, % at 10 µM. hit rate 93% among 1,600;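 active = primary screen active, with duplicate mean exceeding buffer control mean plus 3 SD of buffer wells, cut at about 28% in these data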;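 note: 0% = buffer control ratio and 100% = XE991 inhibitor control ratio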
CHO Tl flux: KCNQ1 inhibitor counter-screen hit in parental CHO cells; shares compounds with KCNQ1 block; parental CHO-K1, FluxOR thallium flux fluorescence ratio; hits give low values; zero means no signal rise above baseline; fluorescence ratio (Tl flux) at 10 µM; hit rate 21% among 1,600; AID 588366;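 active = mean of duplicate thallium-flux fluorescence ratios in parental host cells more than 5 SD below the buffer control mean, cut at about 0.38 in these data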;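 note: ratio is peak minus minimum fluorescence divided by baseline fluorescence; actives read low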
KCNQ1 ephys val: blocks human KCNQ1 current in automated patch clamp; shares compounds with KCNQ1 block; KCNQ1-CHO cells; calls only at 10 µM; hit rate 20% among 490;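 active = KCNQ1 current drop exceeding 3 SD of negative control wells, seen in both duplicate runs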;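 note: steady state current during a 2 s step from -80 to +40 mV; negative values mean current inhibition and positive values mean potentiation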
KCNQ2 spec: KCNQ1 inhibitor that also blocks rat KCNQ2 channel; shares compounds with KCNQ1 block; hit rate 71% among 1,600; inhibition, % at 10 µM; KCNQ2 cells, FluxOR thallium flux fluorescence;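 active = mean percent inhibition of the KCNQ2 thallium signal more than 5 SD above the buffer-only control wells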;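 note: KCNQ2 expressed in CHO cells; 0% = buffer control wells and 100% = XE-991 inhibitor control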
KCNQ1-KCNE1 inh: human KCNQ1/KCNE1 inhibition in KCNQ1 specificity screen; shares compounds with KCNQ1 block; KCNQ1/KCNE1 cells, FluxOR thallium flux fluorescence; inhibition, % at 10 µM; hit rate 77% among 1,600;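 active = mean percent inhibition of duplicate wells above the buffer-only control mean plus 3 SD of those controls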;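 note: 0% = buffer only wells and 100% = XE-991 inhibitor control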
Target sequence (P51787 whole entry, looked up): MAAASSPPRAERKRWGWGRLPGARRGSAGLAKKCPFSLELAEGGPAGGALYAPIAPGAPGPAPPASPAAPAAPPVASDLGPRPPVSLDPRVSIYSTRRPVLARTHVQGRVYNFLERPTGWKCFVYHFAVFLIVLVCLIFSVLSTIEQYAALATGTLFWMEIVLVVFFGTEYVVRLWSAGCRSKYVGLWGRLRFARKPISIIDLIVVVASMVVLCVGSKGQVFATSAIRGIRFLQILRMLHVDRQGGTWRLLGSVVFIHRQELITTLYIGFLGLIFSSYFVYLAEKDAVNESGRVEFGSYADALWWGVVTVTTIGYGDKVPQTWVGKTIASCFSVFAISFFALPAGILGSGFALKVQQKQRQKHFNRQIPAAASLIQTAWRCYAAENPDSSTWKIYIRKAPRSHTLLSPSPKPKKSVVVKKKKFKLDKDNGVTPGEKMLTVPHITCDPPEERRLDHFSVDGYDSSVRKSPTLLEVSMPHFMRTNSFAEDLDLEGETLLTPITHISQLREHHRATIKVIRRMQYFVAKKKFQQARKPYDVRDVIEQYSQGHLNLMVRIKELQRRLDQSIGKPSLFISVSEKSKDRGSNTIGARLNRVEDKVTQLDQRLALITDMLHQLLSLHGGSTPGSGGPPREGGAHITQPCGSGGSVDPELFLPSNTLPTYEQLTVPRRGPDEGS
KCNK9 inh conf: human KCNK9 inhibitor confirmation | inhibition, % at 10 µM | shares compounds with KCNK9 block | hit rate 43% among 4,900 | HEK293 KCNK9 cells, FluxOR thallium flux fluorescence;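 active = thallium signal inhibited by more than 5 SD of the compound-free buffer control wells, on both duplicate plates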;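 note: 0% = assay buffer control wells without compound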
Kir21 sel: mouse Kir2.1 off-target activity of KCNK9 modulators; inhibition, % at 10 µM; AID 492993; shares compounds with KCNK9 block; hit rate 4% among 4,900; Kir2.1 cells, FluxOR thallium flux fluorescence;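 active = thallium signal drop more than 5 SD beyond the mean of the no-compound control wells, seen in both duplicate plates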;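 note: signal is fluorescence rise after thallium addition divided by baseline fluorescence; plate controls were assay buffer only for no effect and full block by chlorpromazine control for full effect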
KCNK9 uninduced: second counter-screen for KCNK9 modulators: effect in non-induced cells; shares compounds with KCNK9 block; non-induced KCNK9-HEK293, FluxOR thallium flux; inhibition, % at 10 µM; hit rate 40% among 4,900; AID 492997;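 active = thallium signal drop beyond 5 SD of the untreated control mean, on both duplicate plates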;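 note: plate controls were buffer only IC0 wells for no effect and SID17386958 at its maximal inhibitory level for full effect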
KCNK3 inh conf: human KCNK3 channel inhibition, confirmation assay; shares compounds with KCNK3 block; CHO-KCNK3 thallium flux, FluxOR fluorescence; 0% buffer, 100% carvedilol maximal block; ratio percent of control, % at 10 µM; hit rate 99% among 2,400; AID 651638;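 active = ratio percent of control, averaged over triplicates, above buffer control mean plus 5 SD, cut at about 64% in these data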;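 note: ratio is the fluorescence rise from min to max over baseline after thallium stimulus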
KCNK3 uninduced: KCNK3 inhibitor counter-screen hit in non-induced cells; shares compounds with KCNK3 block; non-induced KCNK3 parental cells, FluxOR thallium flux; hits give low values; thallium flux ratio (lower = more inhibition) at 10 µM; hit rate 40% among 2,400;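 active = thallium flux ratio, averaged over three wells, more than 5 SD below the buffer control mean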;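 note: host cells are CHO cells without KCNK3 induction; ratio is peak minus trough fluorescence over baseline then normalized to buffer controls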
Numbers without * were called inactive; i = inactive; . = no result given; + = active, no number. An excerpt weighted towards active compounds, which were near 4.1% of everything screened.

SMILES | KCNQ1 block | KCNK9 block | KCNQ1 act | hERG protect | KCNK3 block | Cl transport mod | KCNQ1 inh valid | CHO Tl flux | KCNQ2 spec | KCNQ1-KCNE1 inh | KCNK9 inh conf | Kir21 sel | KCNK9 uninduced | KCNK3 inh conf | KCNK3 uninduced | others
CNc1ccc(C(=O)N2CCN(S(=O)(=O)c3ccc4c(c3)OCCCO4)CC2)cc1[N+](=O)[O-] | i | i | i | -4 | i | . | . | . | . | . | . | . | . | . | .
CCCNC(=O)c1ccc(N2CCC3(CC2)CC(c2ccccc2)=NO3)c([N+](=O)[O-])c1 | i | i | i | -7 | i | . | . | . | . | . | . | . | . | . | .
CC(=O)NN1C(=O)/C(=C\c2ccc(O)cc2)SC1=S | i | i | i | -5 | i | -1.4 | . | . | . | . | . | . | . | . | .
COc1ccc(Cl)cc1C(=O)Nc1ccccc1N1CCCCC1 | 7* | -8.9* | i | -12 | -8.9* | . | 103* | 0.41 | 99%* | 146%* | 50%* | i | 46%* | 107* | i | KCNQ1 ephys val=i
Cn1cc(SCC(=O)N2CCCc3ccccc32)c2ccccc21 | i | i | i | -13 | i | -0.73 | . | . | . | . | i | 38%* | i | . | .
Cc1cccc(N2CCN(Cc3nc(-c4ccccc4Cl)oc3C)CC2)n1 | i | i | i | -13 | i | 0.47 | . | . | . | . | i | i | i | . | .
Cc1ccc(OCC(=O)NC(=S)Nc2ccc(Br)c(C)n2)cc1 | i | i | i | -7 | i | . | . | . | . | . | . | . | . | . | .
Cc1c(C(=O)N2CCN(C3CCS(=O)(=O)C3)CC2)oc2c(F)cccc12 (configuration not stated) | . | . | . | . | i | . | . | . | . | . | . | . | . | . | .
CCn1nc(NS(=O)(=O)c2ccccc2[N+](=O)[O-])c2cc3cccc(C)c3nc21 | i | i | i | -17 | i | . | . | . | . | . | . | . | . | . | .
O=c1cc(O)sc2ccccc12 | i | i | i | -6 | i | -0.81 | . | . | . | . | . | . | . | . | .
N#C/C(=C/c1ccc(N2CCCCC2)o1)c1cccc(F)c1 | i | -10* | i | -26 | -14* | . | . | . | . | . | 78%* | i | 72%* | 170* | 0.079*
O=C(Nc1ccc(Br)cc1)Nc1ccccc1Cl | 7* | -6.7* | i | -8 | -8.7* | 1.4 | 34* | 0.52 | i | i | . | . | . | 86* | i
c1ccc(N2CCN(c3nc(NCc4ccco4)c4ccccc4n3)CC2)cc1 | 12* | i | i | -26 | -12* | . | 144* | 0.35* | 114%* | 192%* | . | . | . | 140* | 0.11*
Cc1ccc(NC(=S)NCc2ccccc2)cc1S(=O)(=O)N1CCCCC1 | 6* | i | i | -11 | -11* | -0.72 | 108* | 0.52 | 62%* | i | . | . | . | 116* | i | KCNQ1 ephys val=i
COc1ccc(OC)c(NC(=O)c2c(NC(=O)CNCc3ccco3)sc3c2CCC3)c1 | i | i | i | -12 | i | 0.52 | . | . | . | . | . | . | . | . | .
CN(C)S(=O)(=O)c1cccc(C(=O)Nc2cc(Cl)cc(Cl)c2)c1 | 7* | i | i | -10 | -13* | 0.36 | 67* | 0.49 | 110%* | i | . | . | . | 126* | i
CC(NC(=O)CN(C)Cc1cccs1)c1ccccc1 (configuration not stated) | i | i | i | -10 | i | -1.8 | . | . | . | . | . | . | . | . | .
CC1=CC(=O)Nc2ccccc2S1 | . | . | . | . | i | . | . | . | . | . | . | . | . | . | .
CCOC(=O)c1sc(N)nc1C(F)(F)F | . | . | . | . | i | . | . | . | . | . | . | . | . | . | .
O=C(Nc1cccnc1)c1cc(-c2ccc(Br)cc2)nc2ccccc12 | 8* | -9.7* | i | -18 | -15* | . | 142* | 0.25* | 139%* | + | 33%* | i | i | 143* | i
O=C(CSC1=NS(=O)(=O)c2ccccc21)Nc1ccccc1 | 7* | i | i | -24 | i | -1.2 | 78* | 0.4 | 85%* | 122%* | . | . | . | . | .
CC(Cc1cccs1)NC(=O)Nc1cccc(Cl)c1 (configuration not stated) | 9* | -18* | i | -7 | -11* | -0.62 | 127* | 0.54 | i | 71%* | 53%* | i | 32%* | 109* | i | KCNQ1 ephys val=+
CCOC(=O)c1c(NC(=O)CSc2c[nH]c3ccccc23)sc2c1CCC2 | i | i | i | -12 | i | -0.61 | . | . | . | . | i | i | i | . | .
O=C(Oc1cccc(Nc2ncnc3ccccc23)c1)c1ccccc1Cl | 12* | -9* | i | -23 | -9.6* | . | 140* | 0.31* | 131%* | + | 52%* | 42%* | 44%* | 139* | i
Cc1c(C(=O)Nc2cccc(Cl)c2)c2ccccn2c1CCc1ccncc1 | 9* | i | i | -11 | -10* | -0.15 | 159* | 0.36* | 123%* | + | . | . | . | 134* | 0.12*
CC(C)c1ccc(N(CCc2ccccn2)C(=O)C(C)(C)C)cc1 | i | i | i | -4 | i | . | . | . | . | . | . | . | . | . | .
